Source: PubChem
MC4R antag cAMP = MC4R antagonists of cAMP signaling, primary screen, cell-based, TR-FRET, antagonist arm of biased-ligand search; Melanocortin receptor 4 (Homo sapiens), P32245; MC4R-expressing cells, MTII-stimulated cAMP, LANCE TR-FRET; inhibition, % at 6.5 µM; 0.48% of 360,000 active; AID 540295, 2011;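 active = inhibition above its plate's cutoff, the mean of tested wells on that plate plus 3 SD, cut at about 29% in these data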;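 also: 0% = Melanotan II alone and 100% = Melanotan II plus saturating MCL0020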
Target sequence (P32245 whole entry, looked up): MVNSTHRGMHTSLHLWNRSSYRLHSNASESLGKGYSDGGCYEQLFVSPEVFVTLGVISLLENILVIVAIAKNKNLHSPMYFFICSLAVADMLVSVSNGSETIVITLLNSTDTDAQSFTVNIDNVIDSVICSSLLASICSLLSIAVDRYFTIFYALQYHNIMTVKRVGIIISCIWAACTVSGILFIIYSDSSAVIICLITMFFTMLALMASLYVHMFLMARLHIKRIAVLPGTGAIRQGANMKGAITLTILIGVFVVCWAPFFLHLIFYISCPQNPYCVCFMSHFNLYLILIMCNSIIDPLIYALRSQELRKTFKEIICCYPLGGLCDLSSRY
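Test system: U2OS cells stably expressing human melanocortin 4 receptor (MC4R); also added: Melanotan II challenge; compound: 6.5 µM single dose; timing: 30-min compound preincubation, 1-h Melanotan II challenge, 1-h detection, room temperature; signal: Eu-cAMP/anti-cAMP TR-FRET, emission 671 nm; repeats: one well per compound, no replicates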
XBP1 UPR activ = activators of adaptive XBP1 UPR arm, primary screen, cell-based, CHO-XBP1 luciferase reporter, luminescence, uHTS; AID 463104, 2010; 0.33% of 330,000 active; IRE1-XBP1 UPR activation; percent of tunicamycin response, DMSO as zero; activation, % at 20 µM;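 active = versus positive control, 20 µM dose yields 30% or more activation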;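 also: 100% = tunicamycin at 10 µg/mL and 0% = DMSO only wells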
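Signal: luciferase luminescence; Assay system: CHO-XBP1 luciferase reporter cells; Amount: one thousand reporter cells per well; Dosing: 20 µM single concentration, DMSO 1%; Benchmarks: high control tunicamycin 10 µg/mL final, low control DMSO vehicle only; Schedule: 6 h compound exposure at 37 °C, 5% CO2; Evaluation: percent activation relative to tunicamycin reference.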
A1 inh = caspase 3/7 activation in MEF A1-2A-BIM cells, primary screen, A1 inhibitor project, cell-based, luminescence, HTS; 0.066% of 330,000 active; caspase activation, % (test concentration not listed); Caspase-Glo 3/7 luminescence, 3 h; percent of clofoctol response, vehicle zero;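 active = over half of replicate activation scores above 10%, or exactly half above 10 with the replicate mean above 10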
MC4R ag barr = MC4R agonists recruiting beta-arrestin, primary screen, cell-based, luminescence, agonist arm of biased-ligand search. Melanocortin receptor 4 (Homo sapiens), P32245. U2OS MC4R beta-arrestin complementation; percent of melanotan II response, DMSO zero. activation, % at 8.9 µM. 0.98% of 360,000 active. AID 540308, 2011;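 active = activation above a per-plate cutoff, the mean activation of sample wells on that plate plus 3 SD, cut at about 8% in these data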
UPR CHOP act = activators of apoptotic CHOP UPR arm, primary screen, cell-based, CHO-CHOP luciferase reporter, luminescence, uHTS | UPR activation; percent of tunicamycin response over DMSO baseline | activation, % at 10 µM | 0.34% of 330,000 active;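 active = at 10 µM dose, activation of 40% or more, normalized to positive control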;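 also: 100% = tunicamycin at 10 µg/mL and 0% = DMSO alone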
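Material: CHO-CHOP cells, stable luciferase reporter of PERK-eIF2a-CHOP signalling; quantity: 500 reporter cells seeded per well; buffer or medium: F12 medium containing 10% fetal bovine serum; compound: one dose, 10 µM in 0.5% DMSO; incubation: 6 h compound treatment, 37 °C; measured by: Steady-Glo luciferase luminescence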
MC4R barr ag = MC4R beta-arrestin agonists, retest, confirmation, cell-based, luminescence, U2OS; 31% of 2,400 active; shares compounds with MC4R ag barr; U2OS MC4R beta-arrestin recruitment; scaled DMSO 0%, Melanotan II 100%; activation, % at 8.9 µM;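 active = mean activation across replicates above the hit cutoff set in the earlier primary screen, cut at about 8% in these data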
MOR DOR agonist = agonists of MOR-DOR heterodimerization, counter-screen for MC4R biased agonist project, cell-based, luminescence; U2OS PathHunter beta-arrestin, beta-gal luminescence; percent of deltorphin B response, DMSO zero; shares compounds with MC4R ag barr; activation, % at 9.2 µM; 5.8% of 2,400 active;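 active = mean activation across replicates exceeds the hit threshold derived in the earlier primary screen, cut at about 18% in these data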;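 also: 100% = deltorphin B at 0.9 µM final and 0% = DMSO alone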
* hit, by the source's call; · = no result shown. Shown are actives, neighbours in structure and some others; about 2% of the full set was active somewhere.

SMILES	MC4R antag cAMP	XBP1 UPR activ	A1 inh	MC4R ag barr	UPR CHOP act	MC4R barr ag	MOR DOR agonist
CCCCNC(=O)[C@@H]1CC=C[C@@H]2CCN(Cc3ccc(Cl)c(Cl)c3)C(=O)[C@@H]21	10	-2	0	5	-2	·	·
COc1cc(-c2nnc3sc(-c4cccs4)nn23)cc(OC)c1OC	-29	4	0	15*	2	-1	6
CCOC(=O)c1c(C)[nH]c(C(=O)N(C)CC(=O)Nc2ccc(OCC)c(OCC)c2)c1C	-2	·	·	-1	·	·	·
CC(C)N1CCCC(C)(C(=O)Nc2cccc(Oc3ccccc3)c2)C1 (centres undefined)	-6	·	·	1	·	·	·
CN(C)CCNC(=O)c1cccc(-c2cnc3c(NC=O)cc(-c4cccc(F)c4)cn23)c1	-3	·	·	-1	·	·	·
Cc1occc1-c1nnc(SCC(=O)Nc2nc(-c3ccccc3)cs2)o1	-3	1	0	24*	4	2	5
CCN1CCN(Cc2ccc(NC(=O)c3cc(NC(=O)C(=O)c4c[nH]c5ccccc45)cc(OC)c3)cc2C(F)(F)F)CC1	3	9	0	24*	7	22*	9
CCc1nc2ccc(C(=O)NCCCN3CCCC3=O)cn2c1N(CC)Cc1cccc(Br)c1	3	·	·	-2	·	·	·
FC(F)Sc1ccc(NC(=S)NCc2ccccc2)cc1	10	-2	1	2	1	·	·
Cc1ccc(C(=O)N/C(=C\c2ccc(-c3cccc([N+](=O)[O-])c3)o2)C(=O)NCCCN(C)C)cc1	-19	-6	0	1	-1	·	·
C[C@H]1CN(CCc2ccccc2)C(=O)[C@@H]1CC(=O)Nc1ccc(Br)cc1	2	·	·	1	·	·	·
Clc1ccc(Cn2ncc3c(N4CCN(c5ccccc5)CC4)ncnc32)cc1	25	·	·	11*	·	17*	12
O=c1cc(-c2ccc(O)cc2)oc2c1ccc1ccccc12	-3	-1	-1	50*	1	4	4
COc1ccc(NC(=O)C[C@H]2C(=O)N(Cc3ccccc3)C[C@@H]2C)cc1	1	·	·	0	·	·	·
C[C@@H]1CN([C@H](C)CO)C(=O)CCCn2nncc2CO[C@H]1CN(C)Cc1ccccc1	2	·	·	-1	·	·	·
CCC(C)(C)c1ccc(OCCCC[n+]2ccccc2)c(C(C)(C)CC)c1	13	0	-1	12*	0	12*	6
O=C(Nc1ccccc1)c1nc[nH]c1C(=O)Nc1ccccc1F	12	·	·	3	·	·	·
O=C(c1ccc(Cl)cc1)N1CCc2c([nH]c3ccccc23)C1C(F)(F)F (centres undefined)	17	-1	1	9.8*	1	1	8
CN(C)CCNC(=O)c1cccc(-c2cnc3c(NC=O)cc(/C=C/c4ccccc4)cn23)c1	-5	·	·	17*	·	7	3
Cc1ccc(-c2csc(NC(=O)CSc3nnc4c(n3)[nH]c3ccccc34)n2)cc1	-5	·	-1	16*	·	3	7
Cc1ccc(C(=O)N/C(=C\c2ccc(-c3ccc(Br)cc3)o2)C(=O)NCCCN(C)C)cc1	12	29	0	11*	8	9.1*	10
CC(C)c1ccc(NC(=O)C2Cc3c(-c4ccc(Cl)cc4)ccnc3O2)cc1 (centres undefined)	2	·	·	3	·	·	·
CC(OC(=O)c1cc2sccc2n1C)C(=O)NCc1ccc2c(c1)OCO2 (centres undefined)	10	-2	1	13*	0	-1	2
O=C(O)CCC(=O)N1CCc2c([nH]c3ccccc23)C1C(F)(F)F (centres undefined)	12	0	0	-3	1	·	·
COCCNc1nc(Nc2ccc(C(=O)OC)cc2)c2sccc2n1	11	·	·	-1	·	·	·
SMILES	MC4R antag cAMP	XBP1 UPR activ	A1 inh	MC4R ag barr	UPR CHOP act	MC4R barr ag	MOR DOR agonist
CNC[C@H]1OCCCC[C@H](C)Oc2ccc(NC(=O)CCCN(C)C)cc2C(=O)N([C@H](C)CO)C[C@@H]1C	3	·	·	-1	·	·	·
FC(F)Sc1ccc(NC(=S)NC(c2ccccc2)c2ccccc2)cc1	13	8	0	9.6*	7	4	9
Nc1c(-c2cccs2)cnn1-c1nc(-c2ccc(Cl)cc2Cl)cs1	-1	2	0	19*	0	21*	3
CCN1CCN(Cc2ccc(NC(=O)c3ccc(C)c(NC(=O)C(=O)c4c[nH]c5ccccc45)c3)cc2C(F)(F)F)CC1	7	17	-1	22*	25	21*	10
O=C(NCCc1ccccc1)[C@@H]1CC=C[C@@H]2CCN(Cc3ccc(Cl)c(Cl)c3)C(=O)[C@@H]21	-3	1	0	12*	2	9.3*	8
Cc1cc(-c2nnc(SCC(=O)Nc3nc(-c4ccccc4)cs3)o2)no1	0	-1	0	3	3	·	·
COc1cccc(/C=N/NC(=O)C(=O)Nc2ccccc2OC(F)(F)C(F)F)c1	-1	-1	1	16*	0	3	6
O=C(COc1ccc(C(=S)N2CCOCC2)cc1Cl)Nc1ccccc1Cl	12	7	-1	22*	2	-1	4
CCOC(=O)c1cc(NC(=O)c2ccc(C)cc2)c(=O)oc1-c1ccccc1	14	4	1	11*	31	1	2
O=C1[C@H]2[C@H](C=CC[C@H]2C(=O)N2CCN(c3ccccc3)CC2)CCN1Cc1ccccc1	1	-1	1	0	0	·	·
CCSc1ccc(-c2cc(NC=O)c3ncc(-c4cccc(C(=O)N(C)C)c4)n3c2)cc1	-8	·	·	10*	·	9.1*	2
CCOC(=O)CC(S(=O)(=O)c1ccccc1)S(=O)(=O)c1ccccc1	10	·	·	-1	·	·	·
COc1ccc(NC(=O)[C@@H]2CC=C[C@@H]3CCN(Cc4ccccc4)C(=O)[C@@H]32)cc1	-3	5	1	2	-2	·	·
COc1cc(/C=N/Nc2ccccc2[N+](=O)[O-])cc(OC)c1O	-12	13	0	10.0*	1	-4	6
